Measured values taken from ChEMBL document CHEMBL1138278, “Aromatic amide derivatives of 5,6-dimethoxy-2,3-dihydro-1H-inden(-1-yl)acetic acid as anti-inflammatory agents free of ulcerogenic liability” (Bioorg Med Chem Lett, 2007).

Tests used:
Mus musculus [1] = assay: Analgesic activity in Swiss Albino mouse assessed as inhibition of acetic acid-induced writhing responses at 100 mg/kg, po after 1 hr; type: functional
Method in brief: (§1)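 Mice dosed orally; one hour later injected i.p. with 1% v/v acetic acid at 0.1 ml/10 g. Writhings counted over 15 min, starting five minutes after injection. Means ± SEM, n = 6; p < 0.05 versus control group.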

Rattus norvegicus [2] = assay: Antipyretic activity against LPS-induced pyresis in Wistar rat assessed as change in rectal temperature at 100 mg/kg, po after 1 hr; type: functional
Method in brief: (§2)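 Male Wistar rats (170 ± 20 g) dosed orally: test agents at 100 mg/kg, indomethacin and aspirin at 10 mg/kg and 100 mg/kg. Half an hour later, LPS in apyrogenic saline given at 100 µg/kg i.p. Rectal temperature taken by telethermometer probe immediately before LPS and hourly from 1 to 7 h after. Change in temperature reported; means ± SEM, n = 6.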

Rattus norvegicus [3] = assay: Antipyretic activity against LPS-induced pyresis in Wistar rat assessed as change in rectal temperature at 100 mg/kg, po after 5 hrs; type: functional; method in brief: as §2
Rattus norvegicus [4] = assay: Antipyretic activity against LPS-induced pyresis in Wistar rat assessed as change in rectal temperature at 100 mg/kg, po after 7 hrs; type: functional; method in brief: as §2
Rattus norvegicus [5] = assay: Antipyretic activity against LPS-induced pyresis in Wistar rat assessed as change in rectal temperature at 100 mg/kg, po after 2 hrs; type: functional; method in brief: as §2
Rattus norvegicus [6] = assay: Antiinflammatory activity in Wistar rat assessed as inhibition of carrageenan-induced paw edema at 100 mg/kg, after 4 hrs; type: functional
Method in brief: (§3)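 Male Wistar rats (170 ± 20 g) dosed orally: test agents at 100 mg/kg, reference at 10 mg/kg. One hour later, 0.1 ml of 1% carrageenan injected subplantar into the right hind paw.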

Rattus norvegicus [7] = assay: Antiinflammatory activity in Wistar rat assessed as inhibition of carrageenan-induced paw edema at 100 mg/kg, after 6 hrs; type: functional; method in brief: as §3
Rattus norvegicus [8] = assay: Antiinflammatory activity in Wistar rat assessed as inhibition of carrageenan-induced paw edema at 100 mg/kg, after 1 hr; type: functional; method in brief: as §3
Mus musculus [9] = assay: Analgesic activity in Swiss Albino mouse assessed as number of acetic acid-induced writhing at 100 mg/kg, po after 1 hr relative to control; type: functional; method in brief: as §1
Rattus norvegicus [10] = assay: Antipyretic activity against LPS-induced pyresis in Wistar rat assessed as change in rectal temperature at 100 mg/kg, po after 4 hrs; type: functional; method in brief: as §2
Rattus norvegicus [11] = assay: Antipyretic activity against LPS-induced pyresis in Wistar rat assessed as change in rectal temperature at 100 mg/kg, po after 6 hrs; type: functional; method in brief: as §2
Rattus norvegicus [12] = assay: Antiinflammatory activity in Wistar rat assessed as inhibition of carrageenan-induced paw edema at 100 mg/kg, after 24 hrs; type: functional; method in brief: as §3
Rattus norvegicus [13] = assay: Antiinflammatory activity in Wistar rat assessed as inhibition of carrageenan-induced paw edema at 100 mg/kg, after 2 hrs; type: functional; method in brief: as §3
Rattus norvegicus [14] = assay: Antipyretic activity against LPS-induced pyresis in Wistar rat assessed as change in rectal temperature at 100 mg/kg, po after 3 hrs; type: functional; method in brief: as §2
Rattus norvegicus [15] = assay: Antiinflammatory activity in Wistar rat assessed as inhibition of carrageenan-induced paw edema at 100 mg/kg, after 3 hrs; type: functional; method in brief: as §3
Rattus norvegicus [16] = assay: Antiarthritic activity against adjuvant-induced arthritis in Wistar rat assessed as weight change at 100 mg/kg, po; type: functional
Method in brief: (§4)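 Male Wistar rats (160 ± 10 g) dosed orally once daily for 14 days, from the day before injecting 0.1 ml Freund's complete adjuvant into the subplantar surface of the right hind paw. Paw swelling, including the uninjected left paw, and body weight recorded. Means ± SEM, n = 6; p < 0.05 versus control.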

Rattus norvegicus [17] = assay: Toxicity in 24 hrs fasted Wistar rat assessed as ulcer index at 100 mg/kg, po after 6 hrs; type: organism-based; parameters: dose 100 mg/kg, route oral; conditions: in vivo
Method in brief: (§5)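 Male Wistar rats (175 ± 25 g) fasted 24 h and dosed orally. Acute arm: test agents at 100 mg/kg, indomethacin at 30 mg/kg; rats killed after 6 h, stomachs opened along the greater curvature and scored for ulcers. Chronic arm: 14-day dosing, stomachs examined post mortem at the end of the arthritis study. Ulcer index means ± SEM, n = 4.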

Rattus norvegicus [18] = assay: Antiarthritic activity against adjuvant-induced arthritis in Wistar rat assessed as inhibition of paw edema at 100 mg/kg, po on day 8; type: functional; conditions: 192 h; method in brief: as §4
Rattus norvegicus [19] = assay: Antiarthritic activity against adjuvant-induced arthritis in Wistar rat assessed as inhibition of paw edema at 100 mg/kg, po on day 3; type: functional; conditions: 72 h; method in brief: as §4
Rattus norvegicus [20] = assay: Toxicity in 24 hrs fasted Wistar rat assessed as ulcer index at 100 mg/kg, po after 14 days; type: organism-based; parameters: dose 100 mg/kg, route oral; conditions: in vivo, 336 h; method in brief: as §5
Rattus norvegicus [21] = assay: Antiarthritic activity against adjuvant-induced arthritis in Wistar rat assessed as inhibition of paw edema at 100 mg/kg, po on day 13; type: functional; conditions: 312 h; method in brief: as §4

SMILES	inhibition in vivo at 100 mg/kg (Mus musculus [1]) [%]	Activity (Rattus norvegicus [2]) [°C]	Activity (Rattus norvegicus [3]) [°C]	Activity (Rattus norvegicus [4]) [°C]	Activity (Rattus norvegicus [5]) [°C]	inhibition in vivo at 100 mg/kg (Rattus norvegicus [6]) [%]	inhibition in vivo at 100 mg/kg (Rattus norvegicus [7]) [%]	inhibition in vivo at 100 mg/kg (Rattus norvegicus [8]) [%]	Activity (Mus musculus [9])	Activity (Rattus norvegicus [10]) [°C]	Activity (Rattus norvegicus [11]) [°C]	inhibition in vivo at 100 mg/kg (Rattus norvegicus [12]) [%]	inhibition in vivo at 100 mg/kg (Rattus norvegicus [13]) [%]	Activity (Rattus norvegicus [14]) [°C]	inhibition in vivo at 100 mg/kg (Rattus norvegicus [15]) [%]	Activity (Rattus norvegicus [16]) [g]	UI (Rattus norvegicus [17])	inhibition in vivo at 100 mg/kg (Rattus norvegicus [18]) [%]	inhibition in vivo at 100 mg/kg (Rattus norvegicus [19]) [%]	inhibition in vivo at 100 mg/kg (Rattus norvegicus [21]) [%]	also measured
COc1ccc(NC(=O)CC2CCc3cc(OC)c(OC)cc32)cc1 (configuration not stated)	58.7	-0.12	0.14	0.43	-1.84	27.3	29.6	34.4	14.33	-0.15	0.26	40	18	-0.66	26.1	–	–	–	–	–	–
COc1cc2c(cc1OC)C(CC(=O)Nc1cccc(Cl)c1)CC2 (configuration not stated)	51.5	-0.35	0.23	0.42	-1.62	25.8	38.9	31.2	16.83	0.05	0.44	63.3	28	-0.24	24.6	7.21	0	25.8	37.5	35.7	UI (Rattus norvegicus [20]): 0
COc1cc2c(cc1OC)C(CC(=O)Nc1ccc(C)cc1)CC2 (configuration not stated)	41.4	–	–	–	–	32.8	37	34.4	20.33	–	–	30	26	–	34.8	–	0	–	–	–	–
COc1cc2c(cc1OC)C(CC(=O)Nc1ccc([N+](=O)[O-])cc1)CC2 (configuration not stated)	55.8	–	–	–	–	37.5	37	37.5	15.33	–	–	43.3	36	–	37.7	4.01	0	17.7	27.2	10.8	–
COc1cc2c(cc1OC)C(CC(=O)Nc1ccncc1)CC2 (configuration not stated)	60.1	-0.11	0.35	0.42	-2.23	45.3	46.3	42.2	13.83	0.13	0.74	46.7	44	-0.87	42	4.25	–	11.1	17	19.7	–
COc1cc2c(cc1OC)C(CC(=O)Nc1cccc(C)c1)CC2 (configuration not stated)	54.3	-0.19	0.46	0.82	-1.34	40.6	38	37.5	15.83	0.22	0.71	41.7	29	-0.51	37.7	4.56	–	19.2	16.5	20.7	UI (Rattus norvegicus [20]): 0
